A number with no mark means an inactive call. Results filed as inconclusive are left out. The source made the active and inactive calls.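 How the source made its calls, unless noted: active means growth inhibition above 25% in both replicates, a cutoff set 3 SD above the mean; inconclusive means above 25% in only one replicate; inactive means the rest.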
How the values were obtained:
[1] = OD615 S. cerevisiae growth inhibition, permissive medium, pilot counter-assay, permissive growth control for S. cerevisiae lifespan shortening project (AID 705); details: OD615, 24 h, at 10 µM, stronger effect = higher value
Method in brief: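 System: Engineered DeaD yeast | Buffer or medium: SC raffinose/galactose permissive medium | Doses: 10 µM single dose, 0.25% DMSO | Times: 24 h exposure, 30 °C | Measured by: OD615 turbidity read | Read-out: Yeast growth inhibition indicated by reduced 24 h OD615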

[2] = Restrictive medium S. cerevisiae growth inhibition, OD615, pilot screen of yeast lifespan reduction project, restrictive growth control (AID 706;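 active means growth inhibition above a set limit, 3 SD over mean compound inhibition, in both replicates, cut at about 43% in these data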;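 further: modified DeaD lifespan yeast strain shifted to restrictive glucose medium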); details: OD615, 48 h, at 10 µM, stronger effect = higher value
Method in brief: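 Assay system: engineered S. cerevisiae DeaD strain; Buffer or medium: CSMM-D glucose medium; Dosing: 10 µM compound, 0.25% DMSO; Times: cell pre-growth 4 h, compound exposure 48 h, 30 °C; Detection: absorbance (optical density) measured at 615 nm.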

[3] = viability gain of MRP-1-high H69AR cells under doxorubicin, pilot screen, MRP-1 activator project, CellTiter-Glo, duplicate (AID 807;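 active means viability increase at or above a cutoff of the median across tested compounds plus 3 SD, cut at about 8.5% in these data, passing the limit was not always enough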;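 further: compound pretreatment 18-22 h then 72 h combined with doxorubicin; 0% = doxorubicin alone and 100% = vehicle without doxorubicin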); details: H69AR viability with doxorubicin, CellTiter-Glo luminescence; at 10 µM; stronger effect = higher value
[4] = growth suppression of beta-catenin knockout HCT116, pilot screen, human colon tumor cells (AID 823;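 active means cell viability at or below a set limit in both duplicate runs, the limit being the all-compound median minus 4 SD, cut at about 23% in these data, passing the limit was not always enough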;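 further: 0% = wells killed by 20 µM Hyamine and 100% = untreated DMSO cell wells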); details: CellTiter-Glo, 60 h, at 10 µM, stronger effect = lower value
[5] = growth suppression of PTEN-deleted HCT116, pilot screen, cell-based, HCT116 clonal line, CellTiter-Glo (AID 824;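 active means viability at or below 27.92% in each of two runs, the all-compound median minus 4 SD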;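 further: 0% = 20 µM Hyamine control and 100% = vehicle cell control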); details: 60 h, at 10 µM, stronger effect = lower value
[6] = inhibitors of the yeast RAM network, pilot screen, dse1pr::URA3 reporter, 5-FOA selection (AID 869;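 active means inhibition over a set limit, the all-compound mean plus 3 SD, in both replicate runs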;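 further: 0% = DMSO wells with no growth and 100% = 10 µM 1-NA-PP1 with full growth; RAM network block rescues cells from 5-FOA so hits raise OD615 growth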); details: S. cerevisiae dse1pr::URA3 5-FOA growth, OD615, 2 d; at 10 µM; stronger effect = higher value; strain carries analog-sensitive mutant Cbk1 kinase
[7] = RAM signaling pathway blockade in yeast – S. cerevisiae, Pdr1DBD-CYC8 efflux-inhibited sensitized strain, primary screen (AID 1298;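 active means RAM network inhibition above 8.4% in each of two replicates, 3 SD over the compound average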;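 further: 0% = DMSO untreated cells without growth and 100% = 10 µM 1-NA-PP1 full growth; higher means more yeast growth rescued from 5-FOA killing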); details: S. cerevisiae cbk1-as DSE1-URA3 strain, 5-FOA growth OD615, 2 d; at 50 µM; stronger effect = higher value

Row | Structure (SMILES) | growth inhibition [1] | growth inhibition [2] | viability increase [3] | viability [4] | viability [5] | inhibition [6] | RAM network inhibition [7]
1 | O=C(CCN1C(=O)c2ccccc2C1=O)Nc1ccncc1 | 0.69% | -3.13% | 3.4% | 98.5% | 105% | 1.6% | 1.47%
2 | CC(=O)c1c(N2CCN(c3ccccc3)CC2)nc(=S)n(-c2ccccc2)c1C | 3.6% | 15.2% | -3.16% | 92.9% | 99.9% | 0.91% | 6.47%
3 | Cc1ccc(O)c(C2=NOC(O)(C(F)(F)C(F)F)C2)c1 (configuration not stated) | -0.995% | 9.35% | -5.27% | 93.4% | 92.9% | 0.72% | 5.23%
4 | COc1ccc(OC)c(NC(=O)COC(=O)c2ccc(S(=O)(=O)N3CCOCC3)cc2)c1 | -3.99% | 1.01% | -1.17% | 94.5% | 91.9% | 2.73% | 5.32%
5 | O=c1oc(-c2cc3ccccc3o2)nc2sc3c(c12)CCCC3 | -10.5% | -6.6% | 3.77% | 74.4% | 56.9% | 2.1% | 4.52%
6 | COc1ccc2c(c1)NC1(O)c3ccccc3C(=O)C21O (configuration not stated) | -5.39% | 4.5% | -1.41% | 99.3% | 98.3% | 1.53% | 3.44%
7 | CNC(=O)C1CC(=O)N(c2ccc(C)cc2)C1 (configuration not stated) | -11.6% | -11.4% | 0.85% | 98.5% | 102% | 0.395% | 2.24%
8 | Cc1cc(C)n(-c2nc(C)nc(NCc3ccccc3)n2)n1 | -17.5% | -11.6% | -2.88% | 88.4% | 82.7% | 0.215% | 0.98%
9 | CC1CCc2nn(CC(=O)N3CCCCCC3)cc2C1 (configuration not stated) | -3.02% | 1.8% | -0.62% | 100% | 91.4% | 1.23% | 1.06%
10 | CC(C)(C)NC(=O)C1CCCN(S(=O)(=O)c2cccc3cccnc23)C1 (configuration not stated) | -5.03% | 3.88% | -2.62% | 103% | 96.1% | 1.6% | 0.52%
11 | CCOC(=O)C1=C(C)NC(=O)NC1c1ccc(N(CC)CC)cc1 (configuration not stated) | -11.1% | -3.54% | -1.3% | 97.5% | 99.3% | 1.44% | 1.67%
12 | CCCCNC(=O)Nc1ccc(Br)cn1 | -8.62% | 4.73% | -1.6% | 97.6% | 96% | 0.485% | 6.6%
13 | Fc1ccccc1COc1ccc(/C=N/n2cnnc2)cc1 | 3.41% | 23.7% | -1.78% | 102% | 95.4% | 2.11% | 2.09%
14 | COCCCNC(=O)c1c(F)c(F)c(F)c(F)c1F | -11.2% | -2.95% | -1.94% | 95.7% | 92.9% | 0.09% | -0.98%
15 | CCOc1ccccc1NC(=O)C1CCN(S(=O)(=O)c2ccc(OC)c(OC)c2)CC1 | -4.97% | -2.79% | -2.46% | 95% | 98.1% | 0.085% | 0.83%
16 | Cc1ccc(Cl)cc1N1CCN(C(=O)COc2ccc(S(=O)(=O)NC(C)C)cc2)CC1 | 4.32% | -7.2% | -4.67% | 37.3% | 54.8% | 1% | 6.06%
17 | Cc1ccoc1C(=O)NCc1occc1C(=O)O | -12.6% | -16.8% | -3.44% | 96.2% | 93.1% | -0.575% | 1.58%
18 | Cn1c(NC(=O)Cc2cccs2)cc(=O)n(C)c1=O | 5.64% | 5.55% | -0.45% | 105% | 101% | 1.26% | -2.37%

Row | Structure (SMILES) | growth inhibition [1] | growth inhibition [2] | viability increase [3] | viability [4] | viability [5] | inhibition [6] | RAM network inhibition [7]
19 | Cc1oc(-c2cccs2)nc1CS(=O)CC(=O)NC1CCCCCC1 (configuration not stated) | 11.3% | 51.7% (active) | -2.99% | 75.4% | 84.5% | -0.045% | -1.22%
20 | O=C(NCCN1CCN(c2cccc(Cl)c2)CC1)C1CCCN(S(=O)(=O)c2cnc[nH]2)C1 (configuration not stated) | 3.09% | 3.15% | -1.5% | 91.1% | 89.7% | 0.895% | 5.7%
21 | COc1ccc(-c2nnc(NC(=O)C(C)C)o2)cc1 | 2.56% | 6.86% | -1.77% | 103% | 102% | 1.23% | 4.26%
22 | COc1ccc(CN2C(=O)CCC2(C)C(=O)NC2CCCC2)c(OC)c1 (configuration not stated) | -5.04% | -4.46% | 0.91% | 105% | 101% | 0.71% | 2.04%
23 | Cc1csc2ncc(C(=O)Nc3ccc4c(c3)OCCO4)c(=O)n12 | -13.1% | -17.3% | -2.34% | 102% | 97.5% | 2.96% | 6.97%
24 | O=C(NCCCN1CCCC1)c1ccc(CS(=O)(=O)c2ccc(Br)cc2)o1 | -5.7% | -13.3% | -0.99% | 90.6% | 96.5% | 1.63% | 2.23%
25 | Cc1ccc(S(=O)(=O)N2CCCC(C(=O)O)C2)s1 (configuration not stated) | -4.2% | -4.86% | 1.27% | 97% | 99.6% | 0.59% | -1.67%
26 | COc1ccc(S(=O)(=O)Cc2ccc(C(=O)N3CCN(c4ncccn4)CC3)o2)cc1 | -2.81% | 4.27% | -2.72% | 106% | 103% | 2.58% | 2.27%
27 | CC1CCCC(C)N1CCCNC(=O)c1cc2c(=O)n(C)c3ccccc3c2n1C (configuration not stated) | -11.5% | -10.6% | -6.03% | 68.9% | 71.5% | -0.625% | 2.26%
28 | CCn1c(-c2cc(OC)ccc2OC)csc1=Nc1c(C)n(C)n(-c2ccccc2)c1=O | -11.1% | -22.9% | 0.28% | 93.8% | 92.5% | 1.58% | 4.62%
29 | COc1ccccc1N1CCN(c2cc(C)nc3nc(C)nn23)CC1 | -9.41% | -13.6% | -4.75% | 85.7% | 83.6% | 2.03% | -0.21%
30 | CC(=O)c1ccc(NC(=O)CSc2nnc(Cn3c(=O)sc4ccccc43)n2C)cc1 | -0.18% | 14.4% | -1.49% | 100% | 101% | 0.83% | 3.42%
31 | O=C(NCCCN1CCCC1=O)c1ccccc1NS(=O)(=O)c1ccc(F)cc1 | -7.5% | -22% | -2.44% | 88.9% | 94.1% | 1.57% | 5.37%
32 | CCc1nnc(NC(=O)c2ccc(N3C(=O)CCC3=O)cc2)s1 | -9.63% | -14.9% | -1.98% | 101% | 94.7% | 1.32% | 2.48%
33 | O=C(COc1ccccc1Br)NCc1ccco1 | 2.92% | 8.48% | -3.54% | 97% | 102% | 1.51% | 3.3%
34 | CCN(CC)C(=O)c1cc2sc3ccccc3c2s1 | -11.5% | -2.27% | 0.41% | 88.1% | 95% | -0.05% | 3.43%
35 | O=C(c1ccc(CNc2c(N3CCOCC3)c(=O)c2=O)cc1)N1CC=C(c2ccccc2)CC1 | -1.62% | -7.31% | -0.15% | 95.3% | 94.8% | 2.02% | 6.56%
36 | CC(N=C1NS(=O)(=O)c2ccccc21)c1ccccc1 (configuration not stated) | 0.11% | 1.27% | 0.15% | 103% | 96.2% | -0.16% | 5.97%
